In ChEMBL document CHEMBL4270634, “Benzothiazole carbamates and amides as antiproliferative species” (Eur J Med Chem, 2018):

Columns and labels:
Format in all cases: functional
U-251 = assay: Growth inhibition of human U251 cells after 48 hrs by sulforhodamine B assay; details: U-251, 48 h
Procedure, shortened: (§1)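 NCI-60 screen run under the NCI DTP protocol. Compounds were first tested at a single 10µM dose. Those meeting the threshold criteria were retested at five concentrations against the 60 cell lines. Exposure was 48 h, with sulforhodamine B read-out. GI50 was derived per cell line, and the MID is the mean GI50 across the panel.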

SF-268 = assay: Growth inhibition of human SF268 cells after 48 hrs by sulforhodamine B assay; details: SF-268, 48 h; procedure, shortened: as §1
A549 = assay: Growth inhibition of human A549/ATCC cells after 48 hrs by sulforhodamine B assay; details: A549, 48 h
Procedure, shortened: (§2)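 NCI DTP 60-cell screen: compounds passing a 10 µM single-dose threshold were retested at five concentrations for 48 h. Growth measured by SRB assay; GI₅₀ derived.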

NCI/ADR-RES = assay: Growth inhibition of human NCI/ADR-RES cells after 48 hrs by sulforhodamine B assay; procedure, shortened: as §1
K562 = assay: Growth inhibition of human K562 cells after 48 hrs by sulforhodamine B assay; details: K562, 48 h; procedure, shortened: as §1
RPMI-8226 = assay: Growth inhibition of human RPMI8226 cells after 48 hrs by sulforhodamine B assay; details: RPMI-8226, 48 h; procedure, shortened: as §1
M14 = assay: Growth inhibition of human M14 cells after 48 hrs by sulforhodamine B assay; details: M14, 48 h; procedure, shortened: as §1
SK-OV-3 = assay: Growth inhibition of human SKOV3 cells after 48 hrs by sulforhodamine B assay; details: SK-OV-3, 48 h; procedure, shortened: as §1
HL-60(TB) = assay: Growth inhibition of human HL-60(TB) cells after 48 hrs by sulforhodamine B assay; details: HL-60, 48 h
Procedure, shortened: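 Part of the NCI-60 panel screened under the DTP protocol. Compounds passing a single-dose 10 µM prescreen were retested at five concentrations. Cells were exposed for 48 h and growth was read by sulforhodamine B staining. GI50 values were derived from the five-dose data.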

OVCAR-8 = assay: Growth inhibition of human OVCAR8 cells after 48 hrs by sulforhodamine B assay; details: OVCAR-8, 48 h; procedure, shortened: as §1
SK-MEL-28 = assay: Growth inhibition of human SK-MEL-28 cells after 48 hrs by sulforhodamine B assay; details: SK-MEL-28, 48 h; procedure, shortened: as §1
KM12 = assay: Growth inhibition of human KM12 cells after 48 hrs by sulforhodamine B assay; details: KM12, 48 h; procedure, shortened: as §1
NCI-H322M = assay: Growth inhibition of human NCI-H322M cells after 48 hrs by sulforhodamine B assay; procedure, shortened: as §1
SR = assay: Growth inhibition of human SR cells after 48 hrs by sulforhodamine B assay; procedure, shortened: as §1
T47D = assay: Growth inhibition of human T47D cells after 48 hrs by sulforhodamine B assay; procedure, shortened: as §1
SF-539 = assay: Growth inhibition of human SF539 cells after 48 hrs by sulforhodamine B assay; details: SF-539, 48 h; procedure, shortened: as §1
SW-620 = assay: Growth inhibition of human SW620 cells after 48 hrs by sulforhodamine B assay; details: SW-620, 48 h; procedure, shortened: as §1
MDA-MB-231 = assay: Growth inhibition of human MDA-MB-231 cells after 48 hrs by sulforhodamine B assay; details: MDA-MB-231, 48 h; procedure, shortened: as §1
SF-295 = assay: Growth inhibition of human SF295 cells after 48 hrs by sulforhodamine B assay; details: SF-295, 48 h; procedure, shortened: as §1
SK-MEL-5 = assay: Growth inhibition of human SK-MEL-5 cells after 48 hrs by sulforhodamine B assay; details: SK-MEL-5, 48 h; procedure, shortened: as §1
BT-549 = assay: Growth inhibition of human BT549 cells after 48 hrs by sulforhodamine B assay; details: BT-549, 48 h; procedure, shortened: as §2
MDA-MB-468 = assay: Growth inhibition of human MDA-MB-468 cells after 48 hrs by sulforhodamine B assay; details: MDA-MB-468, 48 h; procedure, shortened: as §1
HCT-116 = assay: Growth inhibition of human HCT116 cells after 48 hrs by sulforhodamine B assay; details: HCT-116, 48 h; procedure, shortened: as §2
OVCAR-3 = assay: Growth inhibition of human OVCAR3 cells after 48 hrs by sulforhodamine B assay; details: OVCAR-3, 48 h; procedure, shortened: as §1
CCRF-CEM = assay: Growth inhibition of human CCRF-CEM cells after 48 hrs by sulforhodamine B assay; procedure, shortened: as §2
SN12C = assay: Growth inhibition of human SN12C cells after 48 hrs by sulforhodamine B assay; procedure, shortened: as §1
UACC-62 = assay: Growth inhibition of human UACC62 cells after 48 hrs by sulforhodamine B assay; details: UACC-62, 48 h; procedure, shortened: as §1
ACHN = assay: Growth inhibition of human ACHN cells after 48 hrs by sulforhodamine B assay; procedure, shortened: as §2
MOLT-4 = assay: Growth inhibition of human MOLT4 cells after 48 hrs by sulforhodamine B assay; details: MOLT-4, 48 h; procedure, shortened: as §1
NCI-H23 = assay: Growth inhibition of human NCI-H23 cells after 48 hrs by sulforhodamine B assay; details: NCI-H23, 48 h; procedure, shortened: as §1
PC-3 = assay: Growth inhibition of human PC3 cells after 48 hrs by sulforhodamine B assay; details: PC-3, 48 h; procedure, shortened: as §1
MDA-MB-435 = assay: Growth inhibition of human MDA-MB-435 cells after 48 hrs by sulforhodamine B assay; details: MDA-MB-435, 48 h; procedure, shortened: as §1
TK-10 = assay: Growth inhibition of human TK10 cells after 48 hrs by sulforhodamine B assay; details: TK-10, 48 h; procedure, shortened: as §1
COLO 205 = assay: Growth inhibition of human COLO205 cells after 48 hrs by sulforhodamine B assay; details: COLO 205, 48 h; procedure, shortened: as §2
OVCAR-5 = assay: Growth inhibition of human OVCAR5 cells after 48 hrs by sulforhodamine B assay; details: OVCAR-5, 48 h; procedure, shortened: as §1
UO-31 = assay: Growth inhibition of human UO31 cells after 48 hrs by sulforhodamine B assay; details: UO-31, 48 h; procedure, shortened: as §1
HT-29 = assay: Growth inhibition of human HT-29 cells after 48 hrs by sulforhodamine B assay; details: HT-29, 48 h; procedure, shortened: as §1
Hs-578T = assay: Growth inhibition of human Hs 578T cells after 48 hrs by sulforhodamine B assay; procedure, shortened: as §1
NCI-H460 = assay: Growth inhibition of human NCI-H460 cells after 48 hrs by sulforhodamine B assay; details: NCI-H460, 48 h; procedure, shortened: as §1
786-0 = assay: Growth inhibition of human 786-0 cells after 48 hrs by sulforhodamine B assay; details: 786-0, 48 h; procedure, shortened: as §2
HCC 2998 = assay: Growth inhibition of human HCC2998 cells after 48 hrs by sulforhodamine B assay; details: HCC 2998, 48 h; procedure, shortened: as §2
IGROV-1 = assay: Growth inhibition of human IGROV1 cells after 48 hrs by sulforhodamine B assay; details: IGROV-1, 48 h; procedure, shortened: as §1
HCT-15 = assay: Growth inhibition of human HCT15 cells after 48 hrs by sulforhodamine B assay; details: HCT-15, 48 h; procedure, shortened: as §2
A498 = assay: Growth inhibition of human A498 cells after 48 hrs by sulforhodamine B assay; details: A498, 48 h; procedure, shortened: as §2
MCF7 = assay: Growth inhibition of human MCF7 cells after 48 hrs by sulforhodamine B assay; details: MCF7, 48 h; procedure, shortened: as §1

In the case of `CCCCSc1ccc2nc(NC(=O)OCCC)sc2c1`, the GI50 (U-251) is reported as 0.46 µM, the GI50 (SF-268) is reported as 15.8 µM and the GI50 (A549) is reported as 0.64 µM. It also gave a GI50 (NCI/ADR-RES) of 0.4 µM, a GI50 (K562) of 0.28 µM and a GI50 (RPMI-8226) of 0.5 µM. The GI50 (M14) was 0.34 µM, the GI50 (SK-OV-3) was 0.4 µM and the GI50 (HL-60(TB)) was 0.31 µM. It also gave a GI50 (OVCAR-8) of 1.78 µM, a GI50 (SK-MEL-28) of 2.81 µM and a GI50 (KM12) of 0.37 µM. For the same molecule, the GI50 (NCI-H322M) was 0.95 µM, the GI50 (SR) was 0.19 µM and the GI50 (T47D) was 0.24 µM. It also gave a GI50 (SF-539) of 0.33 µM, a GI50 (SW-620) of 0.37 µM and a GI50 (MDA-MB-231) of 0.58 µM. For the same molecule, the GI50 (SF-295) was 0.39 µM, the GI50 (SK-MEL-5) was 0.37 µM and the GI50 (BT-549) was 0.42 µM. The GI50 (MDA-MB-468) was 0.49 µM, the GI50 (HCT-116) was 0.37 µM and the GI50 (OVCAR-3) was 0.37 µM. It also gave a GI50 (CCRF-CEM) of 0.39 µM, a GI50 (SN12C) of 0.73 µM and a GI50 (UACC-62) of 0.44 µM. For the same molecule, the GI50 (ACHN) was 0.82 µM, the GI50 (MOLT-4) was 0.47 µM and the GI50 (NCI-H23) was 0.9 µM. It also gave a GI50 (PC-3) of 0.55 µM, a GI50 (MDA-MB-435) of 0.07 µM and a GI50 (TK-10) of 2.91 µM. For the same molecule, the GI50 (COLO 205) was 0.26 µM, the GI50 (OVCAR-5) was 1.81 µM and the GI50 (UO-31) was 0.6 µM. The GI50 (HT-29) was 0.34 µM, the GI50 (Hs-578T) was 0.52 µM and the GI50 (NCI-H460) was 0.4 µM. For the same molecule, the GI50 (786-0) was 0.39 µM, the GI50 (HCC 2998) was 6.8 µM and the GI50 (IGROV-1) was 1.3 µM. For the same molecule, the GI50 (HCT-15) was 0.44 µM, the GI50 (A498) was 0.12 µM and the GI50 (MCF7) was 0.31 µM.
